Bioassay records as filed in PubChem BioAssay.
Hsp90 inh = tumor Hsp90 inhibitors, primary screen, cell lysate, fluorescence polarization, NCI-N417 lysate; Cy3B-geldanamycin FP displacement; inhibition, % at 30 µM; actives 0.35% (n = 64,000);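 active means inhibition above 50%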;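 further: 0% = tracer plus lysate wells and 100% = tracer alone without lysate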
JNK3 inh = JNK3 kinase activity inhibitors, primary screen, biochemical, human, purified enzyme; HTS; inhibition, % at 8 µM; actives 0.61% (n = 60,000); AID 746, 2007; in the data active means inhibition above about 17%;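 further: 0% = DMSO and 100% = reference inhibitor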
Cdc25B block = inhibitors of Cdc25B phosphatase catalytic domain, primary screen, biochemical, OMFP fluorescence. M-phase inducer phosphatase 2 (Homo sapiens), P30305. recombinant Cdc25B, OMFP fluorescence Ex485/Em525. inhibition, %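 (compounds tested at 10 µM final in the well)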. actives 0.1% (n = 65,000). AID 368, 2006; in the data active means inhibition above about 50%
MKP-1 inh = MKP-1 phosphatase inhibitors, primary screen, biochemical, in vitro; recombinant MKP-1, OMFP hydrolysis fluorescence; inhibition, %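 (compounds tested at a single concentration somewhere between 10 and 100 µM)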; actives 0.15% (n = 65,000); AID 374, 2006;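 active means inhibition above about 50%, limit read from the data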;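 further: 0% = DMSO max control wells and 100% = wells with enzyme stopped by NaOH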
SF-1 act = activators of human SF-1, primary screen, cell-based, CHO-K1, Gal4-SF-1 LBD, luciferase luminescence. Steroidogenic factor 1 (Homo sapiens), Q13285. CHO-K1 Gal4-SF-1 LBD luciferase reporter; % increase over DMSO SF-1-specific signal. activation, % at 10 µM. actives 1.9% (n = 65,000). AID 522, 2006;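 active means activation above the mean activation of all tested compounds plus 3 SD, cut at about 50% in these data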
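System: CHO-K1 cells with Gal4–hSF-1 LBD chimera plus Gal4-driven luciferase; quantity: 4,000 CHO-K1 cells per well; compound: one dose, 10 µM compound, 1% DMSO; times: 20 h compound treatment, 37 °C; measured by: SteadyLite luciferase luminescence; read-out: percent activation versus DMSO; benchmarks: DMSO and mock-transfected background; replicates: one test per compound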
RORa activator = activators of orphan receptor RORA, primary screen, cell-based, luminescence | Nuclear receptor ROR-alpha (Homo sapiens), P35398 | CHO-K1 Gal4-RORA LBD luciferase reporter; percent increase over mock-subtracted basal signal | activation, % at 10 µM | actives 1.5% (n = 65,000) | AID 560, 2006;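 active means activation above the mean of all tested compounds plus 3 SD, cut at about 49% in these data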;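 further: 0% = DMSO-treated RORA cells and 100% = added signal equal to DMSO minus mock-transfected cells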
Target sequence (P35398 whole entry, looked up, the tested form may be a part): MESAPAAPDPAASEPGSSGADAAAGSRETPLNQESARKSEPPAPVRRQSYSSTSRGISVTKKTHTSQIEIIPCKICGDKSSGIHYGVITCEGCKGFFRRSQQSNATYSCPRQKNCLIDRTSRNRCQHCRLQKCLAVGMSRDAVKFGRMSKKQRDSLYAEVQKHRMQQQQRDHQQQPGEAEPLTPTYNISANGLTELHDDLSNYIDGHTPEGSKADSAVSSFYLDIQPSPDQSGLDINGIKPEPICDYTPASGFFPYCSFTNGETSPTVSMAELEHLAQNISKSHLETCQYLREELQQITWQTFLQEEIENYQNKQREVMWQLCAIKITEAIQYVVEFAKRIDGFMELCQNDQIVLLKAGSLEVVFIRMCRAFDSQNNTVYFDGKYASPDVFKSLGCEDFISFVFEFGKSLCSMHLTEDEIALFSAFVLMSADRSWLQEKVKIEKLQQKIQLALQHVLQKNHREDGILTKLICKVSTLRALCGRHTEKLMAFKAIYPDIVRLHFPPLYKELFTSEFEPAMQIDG
* hit, by the source's call. This is a sample that favours compounds with a hit; in the whole collection about 3.4% have one here.

`COC(=O)c1c(C)[nH]c(C(=O)OCc2ccc(F)cc2)c1C` gave Hsp90 inh 1, JNK3 inh 8, Cdc25B block -24, MKP-1 inh -32, SF-1 act 60* and RORa activator 30.
`Cc1cccc(NC(=O)Cn2nnc(-c3cccs3)n2)c1C` gave Hsp90 inh 54*, JNK3 inh -4, Cdc25B block -14, MKP-1 inh -11, SF-1 act -13 and RORa activator -11.
`Oc1cc2c(cc1O)C(c1ccccc1)CNCC2` (configuration not stated) gave Hsp90 inh 64*.
COc1ccc(-c2noc(CCC(=O)Nc3cccc(C)c3)n2)cc1 was read as Hsp90 inh 1, JNK3 inh 3, Cdc25B block 0, MKP-1 inh -12, SF-1 act -7 and RORa activator -27.
For CCOc1ccc(OCC)c(NC(=O)CCn2cccc2)c1 the results were Hsp90 inh 4, JNK3 inh 1, Cdc25B block 2, MKP-1 inh 3, SF-1 act -5 and RORa activator -8.
O=C(COc1ccccc1)Nc1ccc(-c2nnc(-c3ccco3)o2)cc1 was read as Hsp90 inh 0, JNK3 inh 1, Cdc25B block 0, MKP-1 inh -9, SF-1 act 66* and RORa activator 49.
For COc1ccc(CCC(=O)Nc2ccc(-c3noc(-c4ccc(OC)c(OC)c4)n3)cc2)cc1 the results were Hsp90 inh -10, JNK3 inh -3, Cdc25B block -8, MKP-1 inh 17, SF-1 act 75* and RORa activator 14.
Screening COc1ccc(-n2nnnc2SCC(=O)Nc2ccc3c(c2)OCCO3)cc1OC returned Hsp90 inh -1, JNK3 inh 8, Cdc25B block 5, MKP-1 inh 14, SF-1 act 1 and RORa activator -7.
COc1cccc(-c2cc(C(=O)Nc3ccccc3SC)no2)c1 was read as Hsp90 inh -2, JNK3 inh -3, Cdc25B block -2, MKP-1 inh 11, SF-1 act 47 and RORa activator 66*.
CNC(=O)c1sc2nc(-c3ccc(OC)cc3)cn2c1C was read as Hsp90 inh -3, JNK3 inh -8, Cdc25B block 1, MKP-1 inh 15, SF-1 act 27 and RORa activator 62*.
Screening C=CCn1c(C)cc(C(=O)CSc2nc3ccccc3c(=O)[nH]2)c1C returned Hsp90 inh -4, JNK3 inh -1, Cdc25B block -13, MKP-1 inh -9, SF-1 act 112* and RORa activator -37.
CCN(CC)CCCNc1cc(OC)c(Nc2ccccc2)c2cccnc12 was read as Hsp90 inh 130*.
`CCC(C)C(=O)Nc1nnc(-c2cccs2)s1` (configuration not stated) gave Hsp90 inh -1, JNK3 inh -4, Cdc25B block -5, MKP-1 inh -2, SF-1 act 39 and RORa activator 24.
For Fc1ccccc1CSc1nc2ncccc2[nH]1 the results were Hsp90 inh -1, JNK3 inh 7, Cdc25B block -3, MKP-1 inh 11, SF-1 act 51* and RORa activator 34.
Screening O=C(CSc1nnc(-c2cccnc2)o1)Nc1ccccn1 returned Hsp90 inh 38, JNK3 inh -9, Cdc25B block 1, MKP-1 inh -7, SF-1 act 76* and RORa activator 33.
O=C(Nc1ccc2ccccc2c1)c1cnccn1 was read as Hsp90 inh -25, JNK3 inh -4, Cdc25B block 3, MKP-1 inh 16, SF-1 act 31 and RORa activator 57*.
Screening CCCCC(=O)NC(Nc1nc(C2CC2)cs1)(C(=O)OCC)C(F)(F)F (configuration not stated) returned Hsp90 inh -2, JNK3 inh 5, Cdc25B block -7, MKP-1 inh 7, SF-1 act -5 and RORa activator 12.
For O=C(Nn1cnnc1)c1ccccc1CCc1ccccc1 the results were Hsp90 inh -1, JNK3 inh 0, Cdc25B block 4, MKP-1 inh 24, SF-1 act -12 and RORa activator -2.
Cn1ncc2c1ncn1nc(CCc3ccccc3)nc21 was read as Hsp90 inh -1, JNK3 inh 2, Cdc25B block -3, MKP-1 inh -21, SF-1 act 50* and RORa activator 44.
Screening CN(C)c1ccc(-c2noc(-c3ccccc3O)n2)cc1 returned Hsp90 inh 2, JNK3 inh 0, Cdc25B block -1, MKP-1 inh 11, SF-1 act 18 and RORa activator 5.
O=C(/C=C/c1ccc(O)c(O)c1)OCCc1ccccc1 was read as Hsp90 inh 90*.
O=C(NCc1ccco1)c1cc2c(s1)CCCCC2 was read as Hsp90 inh -8, JNK3 inh 1, Cdc25B block -3, MKP-1 inh -1, SF-1 act 70* and RORa activator 7.
Screening Cc1cc(C(=O)CSc2nnc(-c3ccco3)o2)c(C)n1-c1ccc2c(c1)OCCO2 returned Hsp90 inh -10, JNK3 inh 5, Cdc25B block -6, MKP-1 inh 37, SF-1 act 7 and RORa activator 20.
Screening Cn1ccnc1SCC(=O)Nc1ccc(Oc2ccccc2)cc1 returned Hsp90 inh -1, JNK3 inh 5, Cdc25B block -7, MKP-1 inh 7, SF-1 act 33 and RORa activator 60*.
For CC(C)(C)c1ccc(S(=O)(=O)/C=C/C#N)cc1 the results were Hsp90 inh -1.
For CC1CCC2(CC1)NC(=O)N(CC(=O)NC(=O)NC1CCCC1)C2=O (configuration not stated) the results were Hsp90 inh 0, JNK3 inh 2, Cdc25B block -13, MKP-1 inh 19, SF-1 act 2 and RORa activator 7.
For Cc1ccc(-c2nc3cnccn3c2Nc2ccccc2)o1 the results were Hsp90 inh -2, JNK3 inh 12, Cdc25B block 4, MKP-1 inh 9, SF-1 act 37 and RORa activator 49*.
Screening CCC(C)N(C)C(=O)c1cc2ccccc2c(-c2ccccc2Cl)n1 (configuration not stated) returned Hsp90 inh 0.
`CCC(CO)Nc1ncnc2c1cnn2-c1ccc(OC)cc1` (configuration not stated) gave Hsp90 inh -1, JNK3 inh -9, Cdc25B block 3, MKP-1 inh 5, SF-1 act 101* and RORa activator 61*.
